The values below come from ChEMBL document CHEMBL1130082, “5,6-Cis-penems: broad-spectrum anti-methicillin-resistant Staphylococcus aureus beta-lactam antibiotics” (1997).

Values after ≈ are worked out from the molar mass of the structure shown.

What all share (type): functional
One assay has as its system Bacillus subtilis. In words: Minimum inhibitory concentration was determined in heart infusion agar medium against Bacillus subtilis ATCC 6633. In outline:
(§1)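 Agar dilution on heart infusion agar, inoculum 10^6 cells/mL, incubated 24 h at 37 °C; the MIC is read as the lowest concentration that inhibits growth.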

The next assay concerns Citrobacter freundii. Kind of assay: Minimum inhibitory concentration was determined in heart infusion agar medium against […] organism Citrobacter freundii GN7391. In outline: as §1
The next assay has as its system Enterococcus faecalis. Kind of assay: Minimum inhibitory concentration was determined in heart infusion agar medium against Enterococcus faecalis ATCC 19433. In outline:
as §1

In another assay the test system is Enterobacter cloacae. In words: Minimum inhibitory concentration was determined in heart infusion agar medium against […] organism Enterobacter cloacae NTCC9394. In outline:
as §1

Assay [1] has as its system Escherichia coli. Kind of assay: Minimum inhibitory concentration was determined in heart infusion agar medium against Escherichia coli NIHJ JC-2. In outline: as §1
For assay [2], the system named is Escherichia coli. Kind of assay: Minimum inhibitory concentration was determined in heart infusion agar medium against […] organism Escherichia coli KC-14/RGN 823. In outline:
as §1

In another assay the test system is Klebsiella pneumoniae. Kind of assay: Minimum inhibitory concentration was determined in heart infusion agar medium against Klebsiella pneumoniae PCI 602. The gist of the method: as §1
The next assay has as its system Pseudomonas aeruginosa. In words: Minimum inhibitory concentration was determined in heart infusion agar medium against Pseudomonas aeruginosa PAO-1. The gist of the method: as §1
Another assay concerns Proteus vulgaris. In words: Minimum inhibitory concentration was determined in heart infusion agar medium against Proteus vulgaris GN 7919. The gist of the method:
as §1

Another assay has as its system Serratia marcescens. In words: Minimum inhibitory concentration was determined in heart infusion agar medium against Serratia marcescens IAM 1136. In outline: as §1
Assay [3] deals with Staphylococcus aureus. Kind of assay: Minimum inhibitory concentration was determined in heart infusion agar medium against Staphylococcus aureus 209P JC-1. The gist of the method:
as §1

The test system of assay [4] is Staphylococcus aureus. Kind of assay: Minimum inhibitory concentration was determined in heart infusion agar medium against Staphylococcus aureus(MRSA). In outline:
as §1

A word on the MIC: it is the smallest concentration in the dilution series that meets the test's criterion for growth inhibition. A high value points to a need for much substance. For the compound `CC[C@H](O)[C@@H]1C(=O)N2C(C(=O)[O-])=C(S[C@@H]3CCN(CC(=O)c4ccccc4)C3)S[C@H]12.[Na+]`, the MIC in the assay on Bacillus subtilis is less than 0.025 µg/mL; in the assay with Citrobacter freundii it was 6.25 µg/mL; with Enterococcus faecalis, 0.78 µg/mL; in the assay on Enterobacter cloacae it was 0.39 µg/mL; against Escherichia coli [1], 0.2 µg/mL; against Escherichia coli [2], 0.78 µg/mL. Also, the MIC against Klebsiella pneumoniae was 0.1 µg/mL; with Pseudomonas aeruginosa, 6.25 µg/mL; against Proteus vulgaris it was 0.78 µg/mL; in the assay on Serratia marcescens it was 1.56 µg/mL; with Staphylococcus aureus [3], 0.1 µg/mL; against Staphylococcus aureus [4], 3.13 µg/mL.

In the case of `CC[C@H](O)[C@@H]1C(=O)N2C(C(=O)[O-])=C([C@H]3CCCO3)S[C@H]12.[Na+]`, the MIC in the assay on Bacillus subtilis was 0.05 µg/mL; in the assay on Citrobacter freundii, greater than 100 µg/mL; against Enterococcus faecalis, 0.39 µg/mL; with Enterobacter cloacae, greater than 100 µg/mL; against Escherichia coli [1] it was 3.13 µg/mL; against Escherichia coli [2] it was greater than 100 µg/mL. The MIC with Klebsiella pneumoniae is 1.56 µg/mL; against Pseudomonas aeruginosa, greater than 100 µg/mL; against Proteus vulgaris, 1.56 µg/mL; against Serratia marcescens it was 25 µg/mL; in the assay on Staphylococcus aureus [3], 0.39 µg/mL; in the assay on Staphylococcus aureus [4], 6.25 µg/mL.

As for `CC[C@@H](O)[C@H]1C(=O)N2C(C(=O)[O-])=C([C@H]3CCCO3)S[C@H]12.[Na+]`, the MIC is 0.78 µg/mL with Bacillus subtilis; greater than 100 µg/mL in the assay with Citrobacter freundii; 25 µg/mL against Enterococcus faecalis; greater than 100 µg/mL in the assay with Enterobacter cloacae; 100 µg/mL in the assay with Escherichia coli [1]; 12.5 µg/mL in the assay with Escherichia coli [2]. Further, the MIC was 12.5 µg/mL in the assay on Klebsiella pneumoniae; greater than 100 µg/mL against Pseudomonas aeruginosa; 25 µg/mL in the assay on Proteus vulgaris; greater than 100 µg/mL against Serratia marcescens; 0.78 µg/mL with Staphylococcus aureus [3]; greater than 100 µg/mL with Staphylococcus aureus [4].

Regarding `CC[C@H](O)[C@@H]1C(=O)N2C(C(=O)[O-])=C(c3ccccc3)S[C@H]12.[Na+]`, the MIC in the assay with Bacillus subtilis is 0.2 µg/mL; in the assay with Citrobacter freundii it was greater than 100 µg/mL; against Enterococcus faecalis it was 0.2 µg/mL; in the assay on Enterobacter cloacae, greater than 100 µg/mL; in the assay on Escherichia coli [1], 25 µg/mL; in the assay with Escherichia coli [2], 50 µg/mL. Further, the MIC against Klebsiella pneumoniae worked out at 6.25 µg/mL; against Pseudomonas aeruginosa it was 100 µg/mL; against Proteus vulgaris it was 1.56 µg/mL; in the assay on Serratia marcescens, 50 µg/mL; with Staphylococcus aureus [3] it was 0.78 µg/mL; against Staphylococcus aureus [4], 12.5 µg/mL.

On to `CC[C@H](O)[C@@H]1C(=O)N2C(C(=O)[O-])=C(S[C@@H]3CCNC3)S[C@H]12.[Na+]`, for which the MIC with Bacillus subtilis is 0.05 µg/mL; in the assay on Citrobacter freundii, 6.25 µg/mL; against Enterococcus faecalis it was 1.56 µg/mL; in the assay with Enterobacter cloacae it was 0.78 µg/mL; in the assay with Escherichia coli [1], 0.2 µg/mL; in the assay on Escherichia coli [2], 0.78 µg/mL. For the same compound, the MIC against Klebsiella pneumoniae was 0.39 µg/mL; with Pseudomonas aeruginosa, 12.5 µg/mL; with Proteus vulgaris it was 0.78 µg/mL; in the assay on Serratia marcescens, 3.13 µg/mL; in the assay on Staphylococcus aureus [3] it was 0.1 µg/mL; against Staphylococcus aureus [4], 3.13 µg/mL.

On to `CC(O)[C@H]1C(=O)N2C(C(=O)O)=C(SCCNC=N)C[C@H]12` (single isomer, unassigned) [IMIPENEM ANHYDROUS], for which the MIC against Bacillus subtilis is less than 0.025 µg/mL; against Citrobacter freundii, 0.39 µg/mL (≈ 1.3 µM); in the assay on Enterococcus faecalis, 0.78 µg/mL (≈ 2.61 µM); with Enterobacter cloacae, 0.2 µg/mL (≈ 0.668 µM); in the assay with Escherichia coli [1], 0.2 µg/mL (≈ 0.668 µM); in the assay on Escherichia coli [2], 0.1 µg/mL (≈ 0.334 µM). For the same compound, the MIC against Klebsiella pneumoniae was 0.2 µg/mL (≈ 0.668 µM); in the assay with Pseudomonas aeruginosa, 1.56 µg/mL (≈ 5.21 µM); against Proteus vulgaris it was 3.13 µg/mL (≈ 10.5 µM); against Serratia marcescens it was 0.78 µg/mL (≈ 2.61 µM); with Staphylococcus aureus [3] it was less than 0.025 µg/mL; against Staphylococcus aureus [4] it was greater than 100 µg/mL.

As to `C[C@@H](O)[C@H]1C(=O)N2C(C(=O)[O-])=C([C@H]3CCCO3)S[C@H]12.[Na+]` [FAROPENEM SODIUM], the MIC against Bacillus subtilis was less than 0.025 µg/mL; in the assay on Citrobacter freundii it was 25 µg/mL; in the assay on Enterococcus faecalis, 0.78 µg/mL; in the assay on Enterobacter cloacae, 1.56 µg/mL; in the assay on Escherichia coli [1] it was 0.1 µg/mL; in the assay on Escherichia coli [2], 0.1 µg/mL. Moreover, the minimum inhibitory concentration (MIC) in the assay with Klebsiella pneumoniae was 0.2 µg/mL; in the assay on Pseudomonas aeruginosa it was greater than 100 µg/mL; in the assay on Proteus vulgaris, 3.13 µg/mL; in the assay with Serratia marcescens, 6.25 µg/mL; in the assay on Staphylococcus aureus [3], 0.05 µg/mL; in the assay on Staphylococcus aureus [4] it was greater than 100 µg/mL.

For `C[C@@H](O)[C@H]1C(=O)N2C(C(=O)O)=C([C@H]3CCCO3)S[C@H]12` [FAROPENEM], the MIC was 0.05 µg/mL (≈ 0.175 µM) in the assay on Bacillus subtilis; greater than 100 µg/mL in the assay on Citrobacter freundii; 0.39 µg/mL (≈ 1.37 µM) against Enterococcus faecalis; 100 µg/mL (≈ 350 µM) against Enterobacter cloacae; 0.78 µg/mL (≈ 2.73 µM) against Escherichia coli [1]; 25 µg/mL (≈ 87.6 µM) in the assay on Escherichia coli [2]. Moreover, the MIC with Klebsiella pneumoniae is 0.78 µg/mL (≈ 2.73 µM); with Pseudomonas aeruginosa, greater than 100 µg/mL; in the assay on Proteus vulgaris, 1.56 µg/mL (≈ 5.47 µM); in the assay on Serratia marcescens, 25 µg/mL (≈ 87.6 µM); in the assay on Staphylococcus aureus [3], 0.78 µg/mL (≈ 2.73 µM); in the assay on Staphylococcus aureus [4], 25 µg/mL (≈ 87.6 µM).
